{"source": "paper PMC8247525", "about": "(Diabetes Care, 2021)", "key": {"[1]": {"tested_on": "participants with overweight or obesity and type 2 diabetes", "assay": "Phase 2b study: glycemic control", "format": "in vivo, human", "details": "on metformin, LS mean (95% CI), ANCOVA, LOCF"}, "[2]": {"tested_on": "participants with overweight or obesity and type 2 diabetes", "assay": "Phase 2b study: safety", "format": "in vivo, human"}, "[3]": {"tested_on": "participants with overweight or obesity and type 2 diabetes", "assay": "Phase 2b study: anti-drug antibodies and exposure", "format": "in vivo, human", "procedure,_shortened": "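Dosing started at 100 µg and rose weekly by 100 µg. Anti-drug antibodies, a secondary end point, were measured in all treated participants by a high-sensitivity assay. Titers were split at 80 and related to trough drug concentrations.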"}, "[4]": {"tested_on": "participants with overweight or obesity and type 2 diabetes", "assay": "Phase 2b study: body weight", "format": "in vivo, human", "details": "for Percent change in body weight from baseline to week 14: LS mean (95% CI), ANCOVA, LOCF; for Weight loss, placebo-adjusted change from baseline: week 54"}, "[5]": {"tested_on": "participants with overweight or obesity and type 2 diabetes", "assay": "Phase 2b study: hepatic parameters", "format": "in vivo, human", "details": "LS mean (95% CI); for Percent change from baseline in GGT levels: after 54 weeks, ad hoc"}, "[6]": {"details": "cited from earlier work; for Reduction of mean body weight: head-to-head phase 2 trial of semaglutide with liraglutide"}, "[7]": {"details": "cotadutide 100 µg s.c. once daily"}, "[8]": {"details": "cotadutide 200 µg s.c. once daily"}, "[9]": {"details": "cotadutide 300 µg s.c. once daily"}, "[10]": {"details": "liraglutide 1.8 mg s.c. once daily"}}, "note": "Starred links: 1 amine or outer side, 2 acyl side, 3 side chain; linkers in the order of their positions; H or OH if unused. Groups on a side chain read outwards from the residue. No end group written: not given here. *: point of attachment. γGlu = O=C(O)[C@H](CCC(=O)[*:2])N[*:1]; Palmitoyl = CCCCCCCCCCCCCCCC(=O)*"}
{"substance": "Cotadutide", "values": [{"measurement": "Change from baseline to week 14 in HbA1c levels", "setting": "[1]; [7]", "result": "–1.11 [–1.30, –0.93]"}, {"measurement": "Change from baseline to week 14 in HbA1c levels", "setting": "[1]; [8]", "result": "–1.32 [–1.44, –1.21]"}, {"measurement": "Change from baseline to week 14 in HbA1c levels", "setting": "[1]; [9]", "result": "–1.26 [–1.38, –1.14]"}, {"measurement": "Pulse rate versus placebo", "setting": "[2]; all tested doses of cotadutide, all P = 0.001 to P = 0.006", "result": "Increases in pulse rates"}, {"measurement": "Systolic blood pressure", "setting": "[2]; [9]", "result": "reduction in systolic blood pressure"}, {"measurement": "Rate pressure product", "setting": "[2]; cotadutide treatment, ad hoc", "result": "no notable changes in rate pressure product"}, {"measurement": "Anti-drug antibody (ADA) incidence", "setting": "[3]; cotadutide-treated participants, all doses, high-sensitivity assay", "result": 60.8, "unit": "%"}, {"measurement": "Impact of ADA titer above 80 on pharmacokinetics, relative to population average", "setting": "[3]; cotadutide, trough concentrations higher at titer >80", "result": "approximately twofold"}, {"measurement": "Percent change in body weight from baseline to week 14", "setting": "[4]; [7]", "result": "–2.98 [–3.87, –2.09] %"}, {"measurement": "Percent change in body weight from baseline to week 14", "setting": "[4]; [8]", "result": "–3.67 [–4.22, –3.13] %"}, {"measurement": "Percent change in body weight from baseline to week 14", "setting": "[4]; [9]", "result": "–5.01 [–5.57, –4.45] %"}, {"measurement": "Weight loss, placebo-adjusted change from baseline", "setting": "[4]; [9]", "result": "–4.34%"}, {"measurement": "Percent change in fatty liver index, change from baseline", "setting": "[5]; [7]", "result": "–8.08 [–10.62, –5.54] %"}, {"measurement": "Percent change from baseline in GGT levels", "setting": "[5]; [7]", "result": "–10.54 [–26.75, 5.68] %"}, {"measurement": "Percent change in fatty liver index, change from baseline", "setting": "[5]; [8]", "result": "–6.73 [–8.29, –5.17] %"}, {"measurement": "Percent change in fatty liver index, change from baseline", "setting": "[5]; [9]", "result": "–8.18 [–9.79, –6.57] %"}, {"measurement": "Percent change from baseline in GGT levels", "setting": "[5]; [9]", "result": "–12.17 [–22.45, –1.90] %"}]}
{"substance": "Liraglutide: GLP-1 receptor monoagonist, open-label active comparator 1.8 mg (HAEGTFTSDVSSYLEGQAAK([γGlu-Palmitoyl])EFIAWLVRGRG; chains of the INN, looked up) [reference compound]", "values": [{"measurement": "Reduction of mean body weight", "setting": "[6]", "result": 7.8, "unit": "%"}, {"measurement": "Reduction of body weight", "setting": "[6]; phase 2 and phase 3 clinical trials", "result": "6–8%"}, {"measurement": "Percent change in body weight from baseline to week 14", "setting": "[4]; liraglutide 1.8 mg s.c. once daily, open-label", "result": "–3.44 [–4.20, –2.68] %"}, {"measurement": "Weight loss, placebo-adjusted change from baseline", "setting": "[4]; [10]", "result": "–2.65%"}, {"measurement": "Percent change from baseline in GGT levels", "setting": "[5]; [10]", "result": "–10.54 [–24.41, 3.33] %"}]}
{"substance": "semaglutide", "values": [{"measurement": "Reduction of mean body weight", "setting": "[6]", "result": "6.0–13.8%"}]}
